The source made the active and inactive calls.
Assays:
[1] = target: T1, 5-hydroxytryptamine receptor 1A (Homo sapiens, UniProt P08908); experiment: Displacement of [3H]-8-OH-DPAT from human 5-HT1A receptor expressed in HEK293 or CHO-K1 cells after 1 hr by microbeta counting analysis; format: cell-based
T1 sequence (P08908 whole entry): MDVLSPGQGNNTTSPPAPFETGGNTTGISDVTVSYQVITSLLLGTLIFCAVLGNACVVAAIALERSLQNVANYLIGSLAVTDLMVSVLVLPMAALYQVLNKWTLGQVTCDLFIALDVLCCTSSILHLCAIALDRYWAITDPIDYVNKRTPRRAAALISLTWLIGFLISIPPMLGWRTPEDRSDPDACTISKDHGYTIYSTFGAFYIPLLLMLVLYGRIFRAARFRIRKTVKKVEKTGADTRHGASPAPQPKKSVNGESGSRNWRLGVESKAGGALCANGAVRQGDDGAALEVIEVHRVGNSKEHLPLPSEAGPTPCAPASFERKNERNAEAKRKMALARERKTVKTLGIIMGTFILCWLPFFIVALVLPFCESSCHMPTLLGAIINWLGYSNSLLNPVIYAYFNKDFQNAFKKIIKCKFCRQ
Method in brief: (§1)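 Membranes from stably transfected HEK293 or CHO-K1 cells, homogenized, centrifuged twice at 35,000g, with 15 min at 37 °C in between. Receptor-specific Tris-HCl buffers with MgCl2, plus EDTA, pargyline or ascorbate as applicable. Incubated 1 h at 37 °C (5-HT1A at room temperature), filtered, and bound radioactivity counted.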

Homo sapiens = species on record: Homo sapiens; experiment: Selectivity ratio of Ki for human 5-HT1A receptor to Ki for human 5-HT7b receptor
[2] = target: T2, 5-hydroxytryptamine receptor 7 (Homo sapiens, UniProt P34969); experiment: Displacement of [3H]-5-CT from human 5-HT7b receptor expressed in HEK293 cells after 1 hr by microbeta counting analysis; format: cell-based; method in brief: as §1
Mus musculus [3] = experiment: Antidepressant-like activity in C57BL/6J mouse assessed as increase in force of fights at 2.5 mg/kg measured during 6 mins session by tail suspension test; format: functional, organism-based
Method in brief: (§2)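 Male C57BL/6J mice (22–26 g), 7–9 per group. Compound in distilled water, i.p. at 10 ml/kg, 60 min before test. Mice suspended by tail from a strain-gauge hook for 6 min. Struggling episodes, average event force and immobility (force below 0.20 N threshold) recorded automatically. One-way ANOVA with Bonferroni; mean ± SEM.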

Mus musculus [4] = experiment: Antidepressant-like activity in C57BL/6J mouse assessed as decrease in immobility time at 2.5 mg/kg measured during 6 mins session by tail suspension test; format: functional, organism-based; method in brief: as §2
Mus musculus [5] = experiment: Antidepressant-like activity in C57BL/6J mouse assessed as increase in number of fight episodes at 1.25 mg/kg measured during 6 mins session by tail suspension test; format: functional, organism-based; method in brief: as §2
Mus musculus [6] = experiment: Antidepressant-like activity in Swiss albino mouse assessed as decrease in immobility time at 0.312 mg/kg cotreated with 1.25 mg/kg of bupropion measured during last 4 mins of 6 mins test by forced swim test; format: functional, organism-based
Method in brief: (§3)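 Male Swiss albino mice, 7–10 per group. Test compound (i.p., 60 min pre-test) co-given with reboxetine or bupropion (60 min) or escitalopram (30 min), all in distilled water at 10 ml/kg. Placed in a water cylinder (10 cm water, 23–25 °C) for 6 min; immobility scored over the last 4 min by a blinded observer. Two-way ANOVA with Bonferroni.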

Mus musculus [7] = experiment: Toxicity in mouse assessed as effect on spontaneous locomotory activity at 0.312 to 2.5 mg/kg, ip administered 60 mins prior to testing measured for 6 mins; format: organism-based; details: in vivo, 0.1 h
Method in brief: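 Swiss albino or C57BL/6J mice habituated 30 min in activity cages. Ambulation counted from 2–6 min (matching the swim test) or over 6 min (matching the tail suspension test) with an infrared multi-channel activity monitor. Dosing i.p. as for the behavioral tests.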

Mus musculus [8] = experiment: Antidepressant-like activity in Swiss albino mouse assessed as decrease in immobility time at 0.625 to 2.5 mg/kg measured during last 4 mins of 6 mins test by forced swim test relative to control; format: functional; design: scale not given: the % may be the effect or the level left
Method in brief: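 Porsolt swim test in male Swiss albino mice (22–26 g), 7–10 per dose, each used once, run 09:00–14:00 by a blinded observer. Drugs in distilled water, i.p. at 10 ml/kg: escitalopram 30 min before test, others 60 min. Immobility scored during the last 4 min of a 6 min swim at 23–25 °C. One-way ANOVA with Bonferroni vs vehicle.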

Mus musculus [9] = experiment: Antidepressant-like activity in Swiss albino mouse assessed as decrease in immobility time at 0.312 mg/kg cotreated with 0.625 mg/kg of escitalopram measured during last 4 mins of 6 mins test by forced swim test relative to control; format: functional; design: scale not given: the % may be the effect or the level left; method in brief: as §3
[10] = target: 5-hydroxytryptamine receptor 6 (Homo sapiens, UniProt P50406); experiment: Displacement of [3H]-LSD from human 5-HT6 receptor expressed in HEK293 or CHO-K1 cells after 1 hr by microbeta counting analysis; format: cell-based; method in brief: as §1
[11] = target: 5-hydroxytryptamine receptor 2A (Homo sapiens, UniProt P28223); experiment: Displacement of [3H]-Ketanserin from human 5-HT2A receptor expressed in HEK293 or CHO-K1 cells after 1 hr by microbeta counting analysis; format: cell-based; method in brief: as §1
[12] = target: T2, 5-hydroxytryptamine receptor 7; experiment: Antagonist activity at human 5-HT7b receptor expressed in HEK293 cells assessed as inhibition of 5-CT induced cAMP accumulation after 30 mins by LANCE based TR-FRET assay; format: functional, cell-based
Method in brief: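 Stable 5-HT7 HEK293 cells in DMEM with 10% dialysed FBS and G418, harvested at 90% confluence, washed in warm PBS, and resuspended in HBSS/5 mM HEPES/0.5 mM IBMX/0.1% BSA. Compound incubated with cells for 30 min at room temperature against 5-CT (10 nM). Cells lysed with Eu-cAMP/ULight-anti-cAMP for 1 h at room temperature, then LANCE cAMP read-out. Triplicate at 8 concentrations.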

Rattus norvegicus = experiment: Cognitive enhancement effect in Sprague-Dawley rat memory impairment model assessed as reversal of natural forgetting impairment administered ip 30 mins prior to test measured after 24 hrs by novel object recognition test; format: functional, organism-based
Method in brief: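 Male Sprague–Dawley rats (about 250 g), handled and acclimatized. Habituated to an open field arena (25 lx) for 5 min, 24 h before testing. Two 3-min trials (T1, T2) separated by a 24 h inter-trial interval. Drug given i.p. 30 min before T1. Object exploration video-tracked; discrimination index = (EB−EA)/(EA+EB).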

[13] = target: Sodium-dependent serotonin transporter (Homo sapiens) (UniProt P31645); experiment: Displacement of [3H]imipramine from recombinant human SERT at 1 uM after 60 mins by scintillation counting analysis relative to control
Method in brief: (§4)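 Transporter and α1-adrenergic binding run externally by Eurofins Cerep using their standard protocols. Reported as % inhibition of control specific binding.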

D(2) dopamine receptor = D(2) dopamine receptor (Homo sapiens, UniProt P14416); experiment: Displacement of [3H]-Raclopride from human dopamine D2L receptor expressed in HEK293 or CHO-K1 cells after 1 hr by microbeta counting analysis; format: cell-based; method in brief: as §1
[14] = target: Sodium-dependent dopamine transporter (Homo sapiens) (UniProt Q01959); experiment: Displacement of [3H]BTCP from recombinant human DAT at 1 uM after 120 mins by scintillation counting analysis relative to control; method in brief: as §4
[15] = target: Sodium-dependent noradrenaline transporter (Homo sapiens) (UniProt P23975); experiment: Displacement of [3H]nisoxetine from recombinant human NET at 1 uM after 120 mins by scintillation counting analysis relative to control; method in brief: as §4
Sequence of Sodium-dependent noradrenaline transporter (Homo sapiens) (P23975 whole entry): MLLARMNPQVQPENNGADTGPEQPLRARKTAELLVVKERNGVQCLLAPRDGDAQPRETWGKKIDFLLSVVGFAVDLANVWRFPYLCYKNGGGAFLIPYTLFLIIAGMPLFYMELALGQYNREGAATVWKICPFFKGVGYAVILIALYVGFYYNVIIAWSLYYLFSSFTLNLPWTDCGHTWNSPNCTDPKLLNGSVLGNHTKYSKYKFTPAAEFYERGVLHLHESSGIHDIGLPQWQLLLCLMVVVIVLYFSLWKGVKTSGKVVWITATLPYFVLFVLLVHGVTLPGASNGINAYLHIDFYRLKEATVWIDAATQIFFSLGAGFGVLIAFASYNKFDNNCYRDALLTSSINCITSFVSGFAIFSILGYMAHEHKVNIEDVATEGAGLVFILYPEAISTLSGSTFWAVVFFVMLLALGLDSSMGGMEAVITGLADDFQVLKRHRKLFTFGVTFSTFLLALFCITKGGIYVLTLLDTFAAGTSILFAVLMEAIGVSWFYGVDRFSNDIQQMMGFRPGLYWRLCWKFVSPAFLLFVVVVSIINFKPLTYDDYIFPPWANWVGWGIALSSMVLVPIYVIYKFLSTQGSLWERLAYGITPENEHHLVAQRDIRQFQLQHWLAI

T2 sequence (P34969 whole entry): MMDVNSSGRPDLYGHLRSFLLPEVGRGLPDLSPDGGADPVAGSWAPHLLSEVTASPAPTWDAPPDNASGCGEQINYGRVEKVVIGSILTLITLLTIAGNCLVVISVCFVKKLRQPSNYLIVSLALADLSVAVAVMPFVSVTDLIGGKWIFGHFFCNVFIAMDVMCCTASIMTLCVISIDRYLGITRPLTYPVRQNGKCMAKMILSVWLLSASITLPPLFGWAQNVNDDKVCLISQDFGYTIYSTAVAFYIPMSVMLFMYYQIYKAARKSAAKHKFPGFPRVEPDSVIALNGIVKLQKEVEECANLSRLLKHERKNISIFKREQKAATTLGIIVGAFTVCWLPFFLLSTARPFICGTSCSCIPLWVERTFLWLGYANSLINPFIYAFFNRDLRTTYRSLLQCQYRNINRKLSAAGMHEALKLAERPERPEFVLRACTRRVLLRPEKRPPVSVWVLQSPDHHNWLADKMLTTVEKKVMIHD
Sequence of 5-hydroxytryptamine receptor 6 (P50406 whole entry): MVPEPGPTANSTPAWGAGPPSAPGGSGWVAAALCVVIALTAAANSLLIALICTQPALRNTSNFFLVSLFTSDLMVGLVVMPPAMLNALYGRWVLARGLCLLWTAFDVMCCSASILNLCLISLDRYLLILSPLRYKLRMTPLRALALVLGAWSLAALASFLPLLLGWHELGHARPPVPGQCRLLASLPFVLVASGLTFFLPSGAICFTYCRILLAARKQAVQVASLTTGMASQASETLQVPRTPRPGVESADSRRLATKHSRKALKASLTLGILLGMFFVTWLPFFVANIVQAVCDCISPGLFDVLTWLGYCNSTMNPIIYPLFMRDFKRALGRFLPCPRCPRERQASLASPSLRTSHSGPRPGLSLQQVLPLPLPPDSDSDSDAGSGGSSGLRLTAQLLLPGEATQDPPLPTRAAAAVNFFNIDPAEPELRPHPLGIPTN
Sequence of 5-hydroxytryptamine receptor 2A (P28223 whole entry): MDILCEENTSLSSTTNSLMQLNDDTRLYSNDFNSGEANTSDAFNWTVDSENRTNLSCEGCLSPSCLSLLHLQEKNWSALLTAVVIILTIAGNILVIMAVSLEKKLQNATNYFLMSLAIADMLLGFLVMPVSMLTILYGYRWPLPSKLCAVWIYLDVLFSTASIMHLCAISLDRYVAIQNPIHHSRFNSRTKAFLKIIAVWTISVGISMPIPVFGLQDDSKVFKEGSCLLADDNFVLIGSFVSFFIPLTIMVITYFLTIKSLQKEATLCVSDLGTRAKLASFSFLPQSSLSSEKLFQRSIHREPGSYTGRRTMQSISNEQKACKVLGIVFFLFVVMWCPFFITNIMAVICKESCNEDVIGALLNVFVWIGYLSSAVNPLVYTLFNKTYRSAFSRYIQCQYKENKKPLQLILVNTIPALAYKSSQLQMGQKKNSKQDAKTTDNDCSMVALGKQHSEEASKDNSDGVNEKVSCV
Sequence of Sodium-dependent dopamine transporter (Homo sapiens) (Q01959 whole entry): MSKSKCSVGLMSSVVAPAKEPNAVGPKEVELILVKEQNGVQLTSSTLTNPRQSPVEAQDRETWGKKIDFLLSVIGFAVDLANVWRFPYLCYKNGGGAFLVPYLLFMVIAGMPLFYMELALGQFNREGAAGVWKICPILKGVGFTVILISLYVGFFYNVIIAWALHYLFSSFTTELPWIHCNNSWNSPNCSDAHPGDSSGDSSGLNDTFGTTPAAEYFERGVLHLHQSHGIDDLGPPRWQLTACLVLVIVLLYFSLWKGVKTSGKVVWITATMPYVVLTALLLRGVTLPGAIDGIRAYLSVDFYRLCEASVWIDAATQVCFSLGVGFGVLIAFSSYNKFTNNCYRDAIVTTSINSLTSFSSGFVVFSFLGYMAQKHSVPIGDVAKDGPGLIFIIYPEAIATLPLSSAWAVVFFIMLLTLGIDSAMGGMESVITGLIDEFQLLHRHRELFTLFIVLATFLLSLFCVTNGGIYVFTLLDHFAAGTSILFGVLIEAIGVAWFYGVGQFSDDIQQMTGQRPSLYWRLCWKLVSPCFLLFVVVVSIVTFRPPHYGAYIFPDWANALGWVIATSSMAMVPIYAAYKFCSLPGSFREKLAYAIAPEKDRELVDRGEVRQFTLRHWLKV
Sequence of D(2) dopamine receptor (P14416 whole entry): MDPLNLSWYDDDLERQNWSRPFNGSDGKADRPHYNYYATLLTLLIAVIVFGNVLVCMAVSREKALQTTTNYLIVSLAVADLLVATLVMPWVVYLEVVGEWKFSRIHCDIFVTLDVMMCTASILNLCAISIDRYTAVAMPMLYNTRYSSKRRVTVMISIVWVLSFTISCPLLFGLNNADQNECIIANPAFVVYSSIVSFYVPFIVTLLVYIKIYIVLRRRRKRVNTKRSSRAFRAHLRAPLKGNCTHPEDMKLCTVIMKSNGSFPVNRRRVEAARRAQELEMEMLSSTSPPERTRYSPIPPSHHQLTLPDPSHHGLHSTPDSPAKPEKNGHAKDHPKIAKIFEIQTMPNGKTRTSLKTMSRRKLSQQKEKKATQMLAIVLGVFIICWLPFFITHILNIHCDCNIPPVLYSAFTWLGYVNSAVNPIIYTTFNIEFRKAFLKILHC
Sequence of Sodium-dependent serotonin transporter (Homo sapiens) (P31645 whole entry, looked up): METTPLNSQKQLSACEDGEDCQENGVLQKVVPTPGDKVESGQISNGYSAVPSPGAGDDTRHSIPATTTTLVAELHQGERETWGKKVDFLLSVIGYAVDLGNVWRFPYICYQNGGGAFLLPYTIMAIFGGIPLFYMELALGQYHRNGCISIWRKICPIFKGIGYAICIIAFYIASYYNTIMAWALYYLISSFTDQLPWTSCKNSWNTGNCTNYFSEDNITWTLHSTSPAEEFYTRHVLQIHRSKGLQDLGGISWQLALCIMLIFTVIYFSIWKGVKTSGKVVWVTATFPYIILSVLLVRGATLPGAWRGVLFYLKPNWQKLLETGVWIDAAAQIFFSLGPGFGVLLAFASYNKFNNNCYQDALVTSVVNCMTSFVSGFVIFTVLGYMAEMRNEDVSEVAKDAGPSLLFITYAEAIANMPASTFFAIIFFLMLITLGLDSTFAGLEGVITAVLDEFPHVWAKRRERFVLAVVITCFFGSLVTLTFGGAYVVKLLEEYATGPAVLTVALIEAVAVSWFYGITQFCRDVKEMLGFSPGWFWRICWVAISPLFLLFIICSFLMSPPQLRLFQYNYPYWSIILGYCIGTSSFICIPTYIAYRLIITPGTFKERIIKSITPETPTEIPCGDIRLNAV

| Ki [1] [nM] | Ratio Ki (Homo sapiens) | Ki [2] [nM] | SMILES | also measured |
| --- | --- | --- | --- | --- |
| 1840 | 32 | 58 | O=S(=O)(NC1CCN(CCCOc2ccccc2-c2ccccc2)CC1)c1ccc(F)cc1 | – |
| 1320 | 22 | 59 | O=S(=O)(NC1CCN(CC(O)COc2ccccc2-c2ccccc2)CC1)c1ccc(F)cc1 (stereo unspecified) | – |
| 1790 | 34 | 52 | CC(C)c1ccccc1OCCCN1CCC(NS(=O)(=O)c2cccc(F)c2)CC1 | – |
| 2080 | 65 | 32 | CC(C)c1ccccc1OCCCN1CCC(NS(=O)(=O)c2ccc(F)cc2)CC1 | Activity (Mus musculus [3]): Active; Activity (Mus musculus [4]): Active; Activity (Mus musculus [5]): Active; Activity (Mus musculus [6]): Active; Activity (Mus musculus [7]): Non-Toxic; Activity (Mus musculus [8]): 19 - 53%; Activity (Mus musculus [9]): 32.6%; Ki [10]: 268 nM; Ki [11]: 1350 nM; Kb [12]: 1 nM; Activity (Rattus norvegicus): Dose-dependent effect; Activity [13]: 79%; Ki (D(2) dopamine receptor): 328 nM; Activity [14]: < 10%; Activity [15]: < 10% |
| 1170 | 16 | 74 | CC(C)c1ccccc1OCC(C)N1CCC(NS(=O)(=O)c2ccc(F)cc2)CC1 (stereo unspecified) | – |
| 1630 | 31 | 52 | O=S(=O)(NC1CCN(CCCOc2ccccc2-c2ccccc2)CC1)c1cccc(Cl)c1 | – |
| 297 | 9 | 34 | CC(COc1ccccc1-c1ccccc1)N1CCC(NS(=O)(=O)c2ccc(F)cc2)CC1 (stereo unspecified) | – |

Reference: ChEMBL document CHEMBL4177556, “Novel 5-HT7R antagonists, arylsulfonamide derivatives of (aryloxy)propyl piperidines: Add-on effect to the antidepressant activity of SSRI and DRI, and pro-cognitive profile” (Bioorg Med Chem, 2017)
